Screens: PubChem BioAssay, several laboratories
NSD2 inh – NSD2 histone methyltransferase inhibitors, primary screen, biochemical, AlphaScreen, single concentration, set 2 | Histone-lysine N-methyltransferase NSD2 (Homo sapiens), O96028 | NSD2 peptide methylation, 120 min | inhibition, % at 12.5 µM | 310,000 tested, 0.54% active; in the data active means inhibition above about 50%
CASP6 VEID inh – human caspase-6 inhibitors, primary screen, biochemical, VEID-R110 fluorescence, single point, set 2; P55212; purified caspase-6, Z-VEID-R110 cleavage fluorescence; inhibition, % at 12.5 µM; 350,000 tested, 0.53% active;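 active means mean inhibition across replicates at least about 35%, with every replicate also reaching that limit, limit read from the data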
SIRT5 inh – SIRT5 desuccinylase inhibitors, primary screen, biochemical, fluorescence imaging, single point, set 5. inhibition, % at 15 µM. Purified SirT5, succinyl-peptide AMC, trypsin-coupled fluorescence. 330,000 tested, 1.1% active; in the data active means inhibition above about 15%
UCH37 inh – inhibitors of human UCH37 deubiquitinase, primary screen, biochemical, Ub-AMC cleavage, fluorescence. AID 588478, 2011. Ubiquitin carboxyl-terminal hydrolase isozyme L5 (Homo sapiens), Q9Y5K5. 330,000 tested, 0.33% active. purified proteasome/UCH37. inhibition, % (concentration not given with the values);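 active means mean inhibition over replicate wells above about 20%, limit read from the data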
Target sequence (Q9Y5K5 whole entry, looked up): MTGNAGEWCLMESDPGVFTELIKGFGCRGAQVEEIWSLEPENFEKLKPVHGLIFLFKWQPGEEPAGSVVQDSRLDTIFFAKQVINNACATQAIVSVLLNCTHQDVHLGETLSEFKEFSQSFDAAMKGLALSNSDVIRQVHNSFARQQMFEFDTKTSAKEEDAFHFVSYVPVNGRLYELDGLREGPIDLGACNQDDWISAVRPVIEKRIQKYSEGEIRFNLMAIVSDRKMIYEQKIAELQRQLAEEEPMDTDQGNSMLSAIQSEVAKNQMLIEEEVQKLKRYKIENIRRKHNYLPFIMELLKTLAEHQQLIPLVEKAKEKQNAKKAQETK
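System: Proteasome-associated human UCH37 deubiquitinase; Input: 0.15 nM proteasome in added enzyme buffer; Also added: Ub-AMC substrate from 1 µM stock; Incubation: 30 min compound-proteasome preincubation then 25 min substrate reaction, room temperature; Detection: fluorescence, ex 355 nm, em 460 nm; Read-out: % inhibition of Ub-AMC cleavage fluorescence; Benchmarks: no-proteasome and no-compound wells.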
FGF22 binding – binders of human FGF22 protein, primary screen, FGF22 synaptogenesis inhibitor project, biophysical, thermal shift, single point | Fibroblast growth factor 22 (Homo sapiens), Q9HCT0 | recombinant FGF22 thermal shift, SYPRO orange fluorescence; percent of sucrose octasulfate shift, DMSO zero | activity (Tm shift, normalised), % at 9.99 µM | 340,000 tested, 1.5% active | AID 651658, 2012;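 active means mean Tm shift, scaled 0 neutral to 100 positive control, at about 1.3% or above, every replicate too, limit read from the data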
Target sequence (Q9HCT0 whole entry, looked up): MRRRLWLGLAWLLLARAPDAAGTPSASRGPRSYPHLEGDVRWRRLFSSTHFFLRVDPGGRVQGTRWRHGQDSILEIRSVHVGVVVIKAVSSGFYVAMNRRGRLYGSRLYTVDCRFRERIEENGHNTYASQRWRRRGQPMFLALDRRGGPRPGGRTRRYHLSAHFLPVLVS
Hits are given with their value; . = inactive; / = not tested or not shown; ! = repeats disagree. Only some compounds are listed: those with a hit (about 2.6% of all), similar ones and a draw of the others.

SMILES	NSD2 inh	CASP6 VEID inh	SIRT5 inh	UCH37 inh	FGF22 binding
COc1ccc(C/C(C)=N/NC(=O)c2ccc(C)cc2C)cc1	.	.	.	/	44.0
CC1(C)c2ccccc2-c2nc3ccccc3cc2C1N1CCOCC1 (configuration not stated)	.	.	/	.	43.2
C[C@H](CO)N1C[C@H](C)[C@H](CN(C)C(=O)Nc2cccc3ccccc23)Oc2ccc(NC(=O)Cc3cn(C)c4ccccc34)cc2CC1=O	/	.	.	/	.
O=C(CN1C(=O)NC2(CCOc3ccccc32)C1=O)Nc1ccc2c(c1)OCCO2 (configuration not stated)	.	/	/	.	/
CC(C)CC#Cc1ccc2c(c1)O[C@H](CN(C)C(=O)NC1CCCC1)[C@@H](C)CN([C@@H](C)CO)S2(=O)=O	/	.	19	/	.
O=C(O)c1ccc(Nc2nc(-c3ccc([N+](=O)[O-])cc3)nc3ccccc23)cc1	.	.	24.2	.	.
Cc1ccc(S(=O)(=O)Nc2ccc3c(c2)C(=O)N([C@@H](C)CO)C[C@H](C)[C@H](CN(C)Cc2ccc(C(F)(F)F)cc2)OCCCC[C@H](C)O3)cc1	/	.	15.1	/	.
C[C@H](CO)N1C[C@H](C)[C@H](CN(C)C(=O)Nc2ccc3c(c2)OCO3)Oc2ncc(-c3ccc(F)cc3)cc2C1=O	/	.	.	/	.
CN(C)S(=O)(=O)Oc1ccsc1C(=O)Nc1ccc(Br)cc1	.	.	.	.	56.8
CC1CC2c3cccc(C(=O)O)c3C(=O)N2c2ccc(Cl)cc21 (configuration not stated)	.	.	.	/	.
CC(C)NC(=S)N1CCCN(c2ncccc2[N+](=O)[O-])CC1	.	.	17	.	.
CCOC(=O)/C(C#N)=C(C)/C=C1\Sc2ccccc2N1CC	.	.	/	.	.
O=C1CC2c3ccccc3C1C1C(=O)N(CCc3ccccc3)C(=O)C21 (configuration not stated)	.	.	.	.	43
CO[C@H]1CN(C)C(=O)c2cc(NC(=O)Nc3ccccc3F)ccc2OC[C@@H](C)NC[C@@H]1C	/	/	.	/	.
CO[C@H]1CN(C)C(=O)c2cc(NC(=O)CC(F)(F)F)ccc2OC[C@H](C)N(C(=O)C2CCCCC2)C[C@H]1C	/	.	.	/	.
COc1ccc(C(=O)NN=Cc2ccc(OC)c(CN3CCc4cc(OC)c(OC)cc4C3C)c2)cc1 (configuration not stated)	/	/	/	.	/
O=C(NCc1ccccc1)NC(O)C(Cl)(Cl)Cl (configuration not stated)	.	.	.	.	43.8
CCCNC(=O)N[C@H]1CC[C@H](CC(=O)N2CCN(C)CC2)O[C@@H]1CO	/	.	.	/	.
C[C@@H]1CN([C@@H](C)CO)S(=O)(=O)c2ccc(C3=CCCCC3)cc2O[C@H]1CN(C)C(=O)Nc1ccc2c(c1)OCO2	/	.	.	/	.
COC(=O)c1ccccc1CSc1nsc(/C=C/N(C)C)c1C#N	.	37	.	.	/
Nc1nnnn1CC(=O)N/N=C/c1cc([N+](=O)[O-])ccc1Cl	/	.	.	/	43
CN1CCCCN2[C@@H](CO)[C@@H](c3ccc(-c4ccc(F)cc4)cc3)[C@@H]2C1	/	.	.	/	.
O=C(c1ccc([N+](=O)[O-])cc1)N(c1ccccn1)c1ccccn1	.	.	20	.	.
CNC(=S)Nc1ccc2[nH]c(=O)[nH]c2c1	.	.	20.9	.	.
COc1ccc(S(=O)(=O)Nc2ccc3c(c2)C(=O)N([C@@H](C)CO)C[C@@H](C)[C@@H](CN(C)S(=O)(=O)c2ccccc2)OCCCC[C@@H](C)O3)cc1	/	.	20	/	.
SMILES	NSD2 inh	CASP6 VEID inh	SIRT5 inh	UCH37 inh	FGF22 binding
COCc1cn(CC[C@@H]2CC[C@@H](NC(=O)c3ccccc3)[C@@H](CO)O2)nn1	/	.	.	/	.
Cc1cc(SCC(=O)c2ccc3c(c2)OCO3)nc2ccccc12	.	/	/	.	/
Cc1nnsc1SCCNC(=O)Nc1ccc(Cl)cc1	.	/	.	.	44
Cc1cc(=O)[nH]c(NN=Cc2c(C)nn(-c3ccccc3)c2C)n1	/	/	/	.	/
COc1ccc(NC(=O)N(C)C[C@@H]2Oc3ccc(N(C)C)cc3CC(=O)N([C@@H](C)CO)C[C@@H]2C)cc1	/	.	.	/	.
COc1ccc(-c2noc(CN3CCC(Cc4ccccc4)CC3)n2)cc1	.	.	.	.	.
O=C(NN1C(=O)NC2(CCCCC2)C1=O)c1ccc(Cl)c(Cl)c1	.	.	17	.	.
COC(=O)[C@]12CCCCC=C1N(CCC1=CCCCC1)C(=O)[C@H](CC(=O)NCCc1ccccc1OC)C2	/	.	16	/	.
CCCN(C)C[C@@H]1Oc2cc(C#Cc3cccnc3)ccc2S(=O)(=O)N([C@@H](C)CO)C[C@H]1C	/	.	.	/	.
O=C(COc1ccc(S(=O)(=O)NC2CCCCC2)cc1)NC1CCCCC1	.	/	/	.	/
Cc1sc2ncnc(SCC(=O)Nc3ncccc3O)c2c1C	.	43	.	.	.
CC(OC(=O)c1ccncc1)C(=O)Nc1cccc([N+](=O)[O-])c1 (configuration not stated)	.	.	.	.	43.2
COc1ccc(OC)c(NC(=O)C(=O)NN=Cc2ccccc2[N+](=O)[O-])c1	/	/	/	.	/
CCOc1ccccc1NC(=S)N(CCC(C)C)C1CCN(C(C)=O)CC1	.	.	19	.	.
NC(=O)NCC#Cc1ccc2c(c1)[C@]1(C(=O)N2)[C@H](c2ccccc2OCCO)N2[C@H](c3ccccc3)[C@H](c3ccccc3)OC(=O)[C@H]2[C@@H]1C(=O)N1CCN(c2ncccn2)CC1	/	.	21.4	/	.
COc1ccc(S(=O)(=O)N2CCCCN3[C@H](CO)[C@@H](c4ccc(C#CC(C)C)cc4)[C@@H]3C2)cc1	/	.	.	/	.
O=C(CCN1C(=O)/C(=C/c2ccccc2Cl)SC1=S)Nc1ccccc1C(=O)O	.	.	17.8	.	/
CC(C)NC(=S)Nc1ccc2[nH]c(=O)[nH]c2c1	.	.	.	.	.
C[C@H]1CN([C@@H](C)CO)S(=O)(=O)c2ccc(-c3cccc(C(=O)N(C)C)c3)cc2O[C@H]1CN(C)C	/	.	.	/	.
CS/C(=N\S(=O)(=O)c1cccs1)Nc1ccc(F)c(Cl)c1	.	.	.	.	1.3
CCOC(=O)N1CCN(C(=O)CSc2ccc3nnc(-c4ccccn4)n3n2)CC1	.	.	16.2	.	.
CO[C@H]1CN(C)C(=O)c2cc(NC(=O)NC(C)C)ccc2OC[C@H](C)N(C)C[C@H]1C	/	.	.	/	.
Cc1nnc(SCC(=O)NC2CCCCCC2)n1C(C)C	/	44	.	.	.
NC(=S)NCc1cccnc1	.	.	.	.	43.3
CCCCCc1nnc(NC(=O)Cc2cccs2)s1	.	/	/	.	/
OC(COc1ccc(Br)cc1)CN1CCC(Cc2ccccc2)CC1 (configuration not stated)	.	.	29.6	.	.
